In ChEMBL document CHEMBL1833970, “One-pot syntheses of pseudopteroxazoles from pseudopterosins: a rapid route to non-natural congeners with improved antimicrobial activity” (J Nat Prod, 2011) one finds MIC, Activity and IC50 data, which are given here for 17 compounds.

Experiment [1] deals with Mycolicibacterium diernhoferi. The experiment can be described thus: Antimicrobial activity against Mycobacterium diernhoferi ATCC 19340 after 5 days by microbroth dilution antibiotic susceptibility assay. The class given is functional. As to conditions: ATCC 19340, 120 h. In short, it runs like this:
(§1)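 Microbroth dilution per CLSI M24-A for fast-growing mycobacteria. Compounds prepared in sterile 20% DMSO and serially diluted to eight concentrations, triplicate on separate plates. Uninoculated and untreated (media + 20% DMSO) controls plus a control antibiotic column. Incubated 5 days at 30 °C; growth relative to untreated wells scored visually to give MIC.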
For orientation: In broth dilution the organism is exposed to a series of concentrations in liquid medium.

Another experiment has as its system Candida albicans. The experiment is described as follows: Antimicrobial activity against Candida albicans ATCC 14035 after 22 hrs by microbroth dilution antibiotic susceptibility assay. The class given is functional, organism-based. In outline:
(§2)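 Microbroth dilution per CLSI M7-A6. Compounds in sterile 20% DMSO, serially diluted to eight concentrations, tested in triplicate with uninoculated and untreated controls. Control antibiotic was gentamycin for P. aeruginosa, ciprofloxacin for P. vulgaris and nystatin for C. albicans. OD600 read at time zero and after 22 h at 37 °C. Survival relative to vehicle calculated after baseline subtraction; IC50 derived.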

The test system of a further experiment is Enterococcus faecium. The experiment can be described thus: Antimicrobial activity against vancomycin-resistant Enterococcus faecium Ef 379 after 22 hrs by microbroth dilution antibiotic susceptibility assay. The class given is functional, organism-based. As to conditions: Ef 379, 22 h. In outline: (§3)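 CLSI M7-A6 broth microdilution, run in triplicate. Compounds were made up in sterile 20% DMSO and serially diluted to eight concentrations. Plates carried uninoculated and untreated controls (media + 20% DMSO) plus a control antibiotic column. OD600 was read at time zero and after 22 h at 37 °C. Time-zero readings were subtracted, survival was calculated relative to vehicle wells, and IC50 was derived.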

Another experiment deals with Pseudomonas aeruginosa. The experiment is described as follows: Antimicrobial activity against Pseudomonas aeruginosa ATCC 14210 after 22 hrs by microbroth dilution antibiotic susceptibility assay. The format is functional, organism-based. In outline: as §2
Experiment [2] concerns Mycolicibacterium smegmatis. The experiment can be described thus: Antimicrobial activity against Mycobacterium smegmatis ATCC 12051 after 5 days by microbroth dilution antibiotic susceptibility assay. The class given is functional. As to conditions: ATCC 12051, 120 h. In short, it runs like this: as §1
The subject of the next experiment is Staphylococcus aureus. The experiment is described as follows: Antimicrobial activity against methicillin-resistant Staphylococcus aureus ATCC 33591 after 22 hrs by microbroth dilution antibiotic susceptibility assay. The format is functional, organism-based. As to conditions: ATCC 33591, 22 h. In outline:
as §3

For the next experiment, the system named is Proteus vulgaris. The experiment can be described thus: Antimicrobial activity against Proteus vulgaris ATCC 12454 after 22 hrs by microbroth dilution antibiotic susceptibility assay. The class given is functional, organism-based. In short, it runs like this:
as §2

In brackets after ≈: the same amount, converted by molar mass. Activity calls are given as the source filed them.

What is called MIC is the smallest concentration in the dilution series that meets the test's criterion for growth inhibition. Higher therefore signals a need for much substance. In general, IC50 refers to the concentration that gives 50% inhibition.

Take `CC(C)=C[C@@H]1C[C@H](C)[C@H]2CC[C@H](C)c3c2c1c(C)c1nc([C@@H](C)O)oc31`: the MIC is 8 µg/mL (≈ 22.6 µM) in experiment [1] and 16 µg/mL (≈ 45.3 µM) in experiment [2]. Further, the result in the experiment on Candida albicans and in the experiment on Pseudomonas aeruginosa was inactive. In addition, the half-inhibitory concentration (IC50) with Enterococcus faecium and with Staphylococcus aureus was over 128 µg/mL throughout.

For `CSCCc1nc2c(C)c3c4c(c2o1)[C@@H](C)CC[C@@H]4[C@@H](C)C[C@H]3C=C(C)C`, the MIC in experiment [1] and in experiment [2] was 16 µg/mL (≈ 41.7 µM) each time. The result in the experiment on Candida albicans and with Pseudomonas aeruginosa was inactive. Further, the IC50 in the experiment on Enterococcus faecium and in the experiment on Staphylococcus aureus was over 128 µg/mL each time.

In the experiment with Staphylococcus aureus, `CN[C@H](CC(C)C)C(=O)N[C@H]1C(=O)N[C@@H](CC(N)=O)C(=O)N[C@H]2C(=O)N[C@H]3C(=O)N[C@H](C(=O)N[C@H](C(=O)O)c4cc(O)cc(O)c4-c4cc3ccc4O)[C@H](O)c3ccc(c(Cl)c3)Oc3cc2cc(c3O[C@@H]2O[C@H](CO)[C@@H](O)[C@H](O)[C@H]2O[C@H]2C[C@](C)(N)[C@H](O)[C@H](C)O2)Oc2ccc(cc2Cl)[C@H]1O` [VANCOMYCIN] gave a half-inhibitory concentration (IC50) of 12.2 µg/mL (≈ 8.45 µM).

As to `CC(C)=C[C@@H]1C[C@H](C)[C@H]2CC[C@H](C)c3c2c1c(C)c1nc(-c2ccc(F)cc2)oc31`, the MIC in experiment [1] and in experiment [2] was over 64 µg/mL throughout. Moreover, the outcome with Candida albicans and in the experiment with Pseudomonas aeruginosa was inactive.

On to `CC(C)=C[C@@H]1C[C@H](C)[C@H]2CC[C@H](C)c3c2c1c(C)c1nc(C)oc31`, for which the values for the MIC in experiment [1] and in experiment [2] were 4 µg/mL (≈ 12.4 µM) and 8 µg/mL (≈ 24.7 µM), respectively. Also, the result in the experiment on Candida albicans and in the experiment on Pseudomonas aeruginosa was inactive. Besides, the IC50 in the experiment with Enterococcus faecium is 2.5 µg/mL (≈ 7.73 µM); in the experiment on Staphylococcus aureus it was over 128 µg/mL.

As for `CO[C@H]1/C=C/O[C@@]2(C)Oc3c(C)c(O)c4c(O)c(c(/C=N/N5CCN(C)CC5)c(O)c4c3C2=O)NC(=O)/C(C)=C\C=C\[C@H](C)[C@H](O)[C@@H](C)[C@@H](O)[C@@H](C)[C@H](OC(C)=O)[C@@H]1C` [RIFAMPIN], the minimum inhibitory concentration (MIC) in experiment [1] and in experiment [2] was 4 µg/mL (≈ 4.86 µM) each time. The compound further had an IC50 in the experiment on Enterococcus faecium of 8.75 µg/mL (≈ 10.6 µM).

Regarding `CC(C)=C[C@@H]1C[C@H](C)[C@H]2CC[C@H](C)c3c2c1c(C)c1ncoc31` [PSEUDOPTEROXAZOLE], the result in the experiment with Proteus vulgaris, with Candida albicans and in the experiment on Pseudomonas aeruginosa was inactive. Besides, the values for the minimal inhibitory concentration (MIC) in experiment [1] and in experiment [2] were 4 µg/mL (≈ 12.9 µM) and 2 µg/mL (≈ 6.46 µM), respectively. For the same compound, the IC50 in the experiment on Enterococcus faecium was 13 µg/mL (≈ 42 µM); in the experiment on Staphylococcus aureus, over 128 µg/mL.

On to `CC(C)=C[C@@H]1C[C@H](C)[C@H]2CC[C@H](C)c3c2c1c(C)c1nc(CCC(=O)O)oc31`, for which the MIC was 4 µg/mL (≈ 10.5 µM) in experiment [1] and 8 µg/mL (≈ 21 µM) in experiment [2]. Moreover, the result in the experiment with Candida albicans and in the experiment with Pseudomonas aeruginosa was inactive. Besides, the half-inhibitory concentration (IC50) in the experiment with Enterococcus faecium and in the experiment on Staphylococcus aureus was 12 µg/mL (≈ 31.5 µM) in each case.

For `CC(C)=C[C@@H]1C[C@H](C)[C@H]2CC[C@H](C)c3c2c1c(C)c1nc(CC(N)=O)oc31`, the result in the experiment with Proteus vulgaris, in the experiment on Candida albicans and in the experiment with Pseudomonas aeruginosa was inactive. For the same compound, the results for the minimum inhibitory concentration (MIC) in experiment [1] and in experiment [2] were 2 µg/mL (≈ 5.46 µM) and 4 µg/mL (≈ 10.9 µM), respectively. Also, the values for the concentration for half-maximal inhibition (IC50) in the experiment with Enterococcus faecium and with Staphylococcus aureus were 4 µg/mL (≈ 10.9 µM) and 3 µg/mL (≈ 8.19 µM), respectively.

For the compound `CC(C)=C[C@@H]1C[C@H](C)[C@H]2CC[C@H](C)c3c2c1c(C)c1nc(CCC(N)=O)oc31`, the MIC in experiment [1] and in experiment [2] was 4 µg/mL (≈ 10.5 µM) in each case. Also, the outcome in the experiment with Candida albicans and with Pseudomonas aeruginosa was inactive. Further, the IC50 in the experiment with Enterococcus faecium and in the experiment on Staphylococcus aureus was 7 µg/mL (≈ 18.4 µM) in each case.

On to `CC(C)=C[C@@H]1C[C@H](C)[C@H]2CC[C@H](C)c3c2c1c(C)c1nc(Cc2ccccc2)oc31`, for which the MIC in experiment [1] was 4 µg/mL (≈ 10 µM); in experiment [2], over 64 µg/mL. Also, the result in the experiment on Candida albicans and with Pseudomonas aeruginosa was inactive. The IC50 with Enterococcus faecium and in the experiment with Staphylococcus aureus was over 128 µg/mL throughout.

Consider `CC(C)=C[C@@H]1C[C@H](C)[C@H]2CC[C@H](C)c3c2c1c(C)c1ocnc31` [ISOPSEUDOPTEROXAZOLE], for which the minimal inhibitory concentration (MIC) in experiment [1] and in experiment [2] was 8 µg/mL (≈ 25.9 µM) each time. Besides, the result in the experiment on Candida albicans and in the experiment on Pseudomonas aeruginosa was inactive. In addition, the half-maximal inhibitory concentration (IC50) in the experiment on Enterococcus faecium is 13 µg/mL (≈ 42 µM); in the experiment on Staphylococcus aureus, over 128 µg/mL.

On to `COc1ccccc1-c1nc2c(C)c3c4c(c2o1)[C@@H](C)CC[C@@H]4[C@@H](C)C[C@H]3C=C(C)C`, for which the MIC in experiment [1] and in experiment [2] was over 64 µg/mL in each case. Moreover, the result in the experiment on Candida albicans and with Pseudomonas aeruginosa was inactive. The concentration for half-maximal inhibition (IC50) with Enterococcus faecium and with Staphylococcus aureus was over 128 µg/mL in each case.

With `COC(=O)CCc1nc2c(C)c3c4c(c2o1)[C@@H](C)CC[C@@H]4[C@@H](C)C[C@H]3C=C(C)C`, the MIC in experiment [1] and in experiment [2] was over 128 µg/mL throughout. Besides, the result in the experiment with Candida albicans and with Pseudomonas aeruginosa was inactive. The IC50 in the experiment on Enterococcus faecium and in the experiment on Staphylococcus aureus was over 128 µg/mL throughout.

`CC[C@H](C)c1nc2c(C)c3c4c(c2o1)[C@@H](C)CC[C@@H]4[C@@H](C)C[C@H]3C=C(C)C`: the minimal inhibitory concentration (MIC) in experiment [1] and in experiment [2] was over 64 µg/mL in each case. For the same compound, the outcome with Candida albicans and in the experiment with Pseudomonas aeruginosa was inactive. The half-maximal inhibitory concentration (IC50) in the experiment with Enterococcus faecium and in the experiment with Staphylococcus aureus was over 128 µg/mL each time.

Turning to `NNC(=O)c1ccncc1` [ISONIAZID], the MIC in experiment [1] came to 0.25 µg/mL (≈ 1.82 µM); in experiment [2], 1 µg/mL (≈ 7.29 µM).

In the case of `CCCCCc1nc2c(C)c3c4c(c2o1)[C@@H](C)CC[C@@H]4[C@@H](C)C[C@H]3C=C(C)C` [HOMOPSEUDOPTEROXAZOLE], the MIC in experiment [1] and in experiment [2] was over 64 µg/mL throughout. For the same compound, the result with Candida albicans and with Pseudomonas aeruginosa was inactive. For the same compound, the 50% inhibitory concentration (IC50) in the experiment on Enterococcus faecium and with Staphylococcus aureus was over 128 µg/mL throughout.
